Here are results for one molecule from ChEMBL document CHEMBL2176870 (J Med Chem, 2012).

The nature of data set [1]: Toxicity in iv dosed mouse. Type of data set: organism-based. To be noted: in vivo. In outline:
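Single intravenous dosing in mice; maximum tolerated dose determined.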

Data set [2] in a line: Terminal elimination half life in Sprague-Dawley rat liver at 2 x 50 mg/kg, iv. It counts as ADME, organism-based. Also on record: dose 50 mg/kg, route intravenous. To be noted: read-out: beta t1/2 (converted). The method, boiled down: (§1)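 Female Sprague–Dawley rats given two iv doses of 50 mg/kg. Levels measured in plasma, liver, kidney, brain, heart and lung. Cmax reported as ng/g for tissue and ng/mL for plasma; AUC(0–∞) as ng·h/mL. Half-life is the terminal elimination value.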

Data set [3] has as its system Staphylococcus aureus. Put plainly: Antibacterial activity against methicillin-susceptible Staphylococcus aureus. It counts as functional.
The nature of data set [4]: Toxicity in iv dosed dog administered bid for 2 weeks. Type of data set: organism-based, Canis lupus familiaris. To be noted: in vivo. In outline: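 Dogs dosed iv twice daily for 14 days; NOAEL determined, with body weight monitored.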
The nature of data set [5]: AUC (0 to infinity) in Sprague-Dawley rat lung at 2 x 50 mg/kg, iv. Type of data set: ADME, organism-based. Details: time infinity, dose 50 mg/kg, route intravenous. The method, boiled down:
as §1

Data set [6] is described as follows: Cmax in Sprague-Dawley rat liver at 2 x 50 mg/kg, iv. It counts as ADME, organism-based. Details: dose 50 mg/kg, route intravenous. The method, boiled down:
as §1

Data set [7] is described as follows: Toxicity in iv dosed rat administered bid for 2 weeks. Type of data set: organism-based. The settings on record: in vivo. The method, boiled down: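 Rats dosed iv twice daily for 14 days. NOAEL assessed from clinical findings and from macroscopic and microscopic examination.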
The subject of data set [8] is Staphylococcus aureus. Put plainly: Antibacterial activity against methicillin-resistant Staphylococcus aureus NRS384 infected in Swiss mouse. It counts as functional. In outline: (§2)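 Murine lethal systemic infection by intraperitoneal MRSA challenge. A single subcutaneous dose was given 5 min after infection.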
For data set [9], the system named is Staphylococcus aureus. Put plainly: Antibacterial activity against methicillin-resistant Staphylococcus aureus NRS385 infected in Swiss mouse. It counts as functional. In outline:
as §2

Data set [10] can be described thus: AUC (0 to infinity) in Sprague-Dawley rat kidney at 2 x 50 mg/kg, iv. Also on record: time infinity, dose 50 mg/kg, route intravenous. It counts as ADME, organism-based. The method, boiled down:
as §1

For data set [11], the system named is Staphylococcus aureus. The experiment in a line: Antibacterial activity against Staphylococcus aureus CIP54.146 after 18 hrs by broth microdilution method. It counts as functional. The settings on record: CIP54.146, 18 h. The method, boiled down: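 CLSI broth microdilution with serial 2-fold dilutions from 0.06 to 64 μg/mL. Cation-adjusted Mueller–Hinton broth, inoculum 5 × 10^5 CFU/mL, incubated at 35 °C for 18 h. MIC taken as the lowest concentration with no visible growth.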
For orientation: Broth dilution looks for growth in wells or tubes with falling amounts of substance.

The test system of data set [12] is Staphylococcus aureus. Put plainly: Antibacterial activity against methicillin-resistant Staphylococcus aureus NRS384 assessed as killing activity at 600 to 1200 mg q8h with prolonged infusion of 2 hrs. Type of data set: functional, organism-based.
Data set [13] is described as follows: Cmax in Sprague-Dawley rat heart at 2 x 50 mg/kg, iv. It counts as ADME, organism-based. Details: dose 50 mg/kg, route intravenous. The method, boiled down: as §1
Another data set deals with Streptococcus pneumoniae. Put plainly: Antibacterial activity against Streptococcus pneumoniae D39 after 18 hrs by broth microdilution method. Type of data set: functional. The settings on record: D39, 18 h. The method, boiled down: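 CLSI broth microdilution with 2-fold dilutions from 0.06 to 64 μg/mL. Cation-adjusted Mueller–Hinton broth with 2.5% lysed horse blood, inoculum 5 × 10^5 CFU/mL, grown at 35 °C for 18 h in 5% CO2. MIC is the lowest concentration showing no visible growth.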

≈ marks a conversion by molar mass, not a printed value. Calls of active or inactive are those of the source. No cut-off for these calls is given here.

As a reminder, the MIC90 is an inhibitory concentration at the 90% level, which refers to growth in some studies and to a panel of isolates in others. The low end stands for higher susceptibility, the high end for lower susceptibility. Broadly, the NOAEL is the highest dose or exposure tested at which no adverse effect was seen. In general, AUC(0-inf) refers to total exposure, with the tail of the curve extrapolated. The Cmax is the peak of the concentration-time curve. Usually ED50 stands for the dose at which the effect has come halfway, by size or by number of responders. Low readings indicate greater potency, high ones weaker potency. Usually MIC stands for the least concentration at which growth counts as inhibited. A higher MIC goes with a need for much substance. On to `CCc1cc(O)c(Oc2ccc(C(N)=O)cc2F)cc1F`, for which the MTD in [1] is over 200 mg/kg. Also, in data set [2], the half-life is 9.2 h. This molecule also had an MIC90 against Staphylococcus aureus [3] of 0.06 µg/mL (≈ 0.205 µM). Also, the NOAEL at 336 h is 100 mg/kg/day in [4] and 200 mg/kg/day in data set [7]. Moreover, the values for the AUC(0-inf) in [5] and in data set [10] were 18400 ng·h/mL and 20300 ng·h/mL, respectively. Besides, the Cmax turned out to be 51700 ng/g in data set [6] and 42100 ng/g in data set [13]. The ED50 in the data set with Staphylococcus aureus [8] amounted to 45.1 mg/kg; in the data set on Staphylococcus aureus [9], 28.3 mg/kg. For the same molecule, the values for the MIC in the data set with Staphylococcus aureus [11] and with Streptococcus pneumoniae were 0.062 µg/mL (≈ 0.211 µM) and over 32 µg/mL, respectively. Further, the outcome with Staphylococcus aureus [12] was Active.
